# Results from different studies.
# Lines come from different studies, so protocols differ.
# Target: cAMP-dependent protein kinase catalytic subunit alpha (PRKACA, Homo sapiens, UniProt P17612)
Compound,assay,setting,measurement,result
CCCCC(=O)Nc1ccc(-c2ccc3ncn(CCC)c(=O)c3c2)cn1,"binding, competition with immobilised ligand",0.5 µM,remaining binding,97%
C#Cc1cnc(Nc2ccnc(CO)c2)nc1Nc1ccccc1S(C)(=O)=NC#N (centres unmarked),cell-free assay,1 µM,remaining signal,100%
N#Cc1ccc(NC(=O)Nc2ccccc2)cc1,"cell-free assay, competition with immobilised ligand",25 µM,remaining binding,85%
CO[C@@H]1[C@H](N(C)C(=O)c2ccccc2)C[C@H]2O[C@]1(C)n1c3ccccc3c3c4c(c5c6ccccc6n2c5c31)C(=O)NC4,"enzyme activity, inhibitor",1 µM,inhibition,59%
COc1ccc2[nH]c3c4[nH]c5ccc(OC)cc5c4c4c(c3c2c1)C(=O)NC4=O,cell-free assay,1 µM,remaining signal,87%
COc1ccc2oc(-c3ccc4nc(N)oc4c3)c/c(=N\c3ccccc3NC(=O)CCN)c2c1,binding,1 µM,remaining binding,111%
C=CC(=O)N1CCC([C@@H]2CCNc3c(C(N)=O)c(-c4ccc(Oc5ccccc5)cc4)nn32)CC1,"enzyme activity, inhibitor",1 µM,inhibition,9%
CN1CCN(C(=O)c2ccc(NC(=O)Nc3ccc(N(C)c4ccnc(Nc5ccc(CS(C)(=O)=O)cc5)n4)cc3)cc2)CC1,cell-free assay,1 µM,remaining signal,100%
